Measurements as given in ChEMBL document CHEMBL2346604, “Synthesis of nordihydroguaiaretic acid derivatives and their bioactivities on S. pombe and K562 cell lines” (Eur J Med Chem, 2013).
≈ marks a conversion by molar mass, not a printed value.

What was measured:
[1] = system: K562; experiment: Inhibitive ratio of growth metabolism of human K562 cells at 9 mg/L at 37 degC by TAM air microcalorimetry (reference value: 0%); format: functional
Summary of the method: (§1)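 K562 cells in supplemented RPMI 1640 (10% FBS) seeded at 1×10⁶ cells/mL with compound at graded concentrations. Heat flow recorded in real time in an eight-channel isothermal microcalorimeter (TAM Air). Rate constant k derived from thermogenic growth curves. Inhibition ratio I = (k0 − kc)/k0 × 100% relative to untreated cells, and IC50 is the concentration at I = 50%. Mean ± S.D., n = 3.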

[2] = system: Schizosaccharomyces pombe; experiment: Inhibition of growth metabolism of Schizosaccharomyces pombe ACCC 20047 assessed as growth rate constant at 40 mg/L at 32 degC by TAM air microcalorimetry; format: functional
Summary of the method: (§2)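 Cells seeded at 1×10⁶ cells/mL with compound at a range of concentrations. Heat output recorded continuously in a TAM Air isothermal microcalorimeter. Growth rate constant k taken from power-time curves. I = (k0 − kc)/k0 × 100%, and IC50 is the concentration giving I = 50%. n = 3.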

[3] = system: K562; experiment: Inhibitive ratio of growth metabolism of human K562 cells at 4 mg/L at 37 degC by TAM air microcalorimetry (reference value: 0%); format: functional; summary of the method: as §1
[4] = system: Schizosaccharomyces pombe; experiment: Inhibition of growth metabolism of Schizosaccharomyces pombe ACCC 20047 assessed as growth rate constant at 400 mg/L at 32 degC by TAM air microcalorimetry; format: functional; summary of the method: as §2
[5] = system: Schizosaccharomyces pombe; experiment: Inhibition of growth metabolism of Schizosaccharomyces pombe ACCC 20047 assessed as growth rate constant at 320 mg/L at 32 degC by TAM air microcalorimetry; format: functional; summary of the method: as §2
[6] = system: Schizosaccharomyces pombe; experiment: Inhibitive ratio of growth metabolism of Schizosaccharomyces pombe ACCC 20047 at 240 mg/L at 32 degC by TAM air microcalorimetry (reference value: 0%); format: functional; summary of the method: as §2
[7] = system: Schizosaccharomyces pombe; experiment: Inhibitive ratio of growth metabolism of Schizosaccharomyces pombe ACCC 20047 at 320 mg/L at 32 degC by TAM air microcalorimetry (reference value: 0%); format: functional; summary of the method: as §2
[8] = system: Schizosaccharomyces pombe; experiment: Inhibitive ratio of growth metabolism of Schizosaccharomyces pombe ACCC 20047 at 160 mg/L at 32 degC by TAM air microcalorimetry (reference value: 0%); format: functional; summary of the method: as §2
[9] = system: K562; experiment: Inhibitive ratio of growth metabolism of human K562 cells at 8 mg/L at 37 degC by TAM air microcalorimetry (reference value: 0%); format: functional; summary of the method: as §1
[10] = system: K562; experiment: Inhibitive ratio of growth metabolism of human K562 cells at 6 mg/L at 37 degC by TAM air microcalorimetry (reference value: 0%); format: functional; summary of the method: as §1
[11] = system: K562; experiment: Inhibition of growth metabolism of human K562 cells assessed as growth rate constant at 11 mg/L at 37 degC by TAM air microcalorimetry; format: functional; summary of the method: as §1
[12] = system: Schizosaccharomyces pombe; experiment: Inhibitive ratio of growth metabolism of Schizosaccharomyces pombe ACCC 20047 at 40 mg/L at 32 degC by TAM air microcalorimetry (reference value: 0%); format: functional; summary of the method: as §2
[13] = system: Schizosaccharomyces pombe; experiment: Inhibition of growth metabolism of Schizosaccharomyces pombe ACCC 20047 assessed as growth rate constant at 80 mg/L at 32 degC by TAM air microcalorimetry; format: functional; summary of the method: as §2
[14] = system: K562; experiment: Inhibition of growth metabolism of human K562 cells assessed as growth rate constant at 9 mg/L at 37 degC by TAM air microcalorimetry; format: functional; summary of the method: as §1
[15] = system: K562; experiment: Inhibition of growth metabolism of human K562 cells at 37 degC by TAM air microcalorimetry; format: functional, cell-based; summary of the method: as §1
[16] = system: K562; experiment: Inhibition of growth metabolism of human K562 cells assessed as growth rate constant at 8 mg/L at 37 degC by TAM air microcalorimetry; format: functional; summary of the method: as §1
[17] = system: K562; experiment: Inhibition of growth metabolism of human K562 cells assessed as growth rate constant at 7 mg/L at 37 degC by TAM air microcalorimetry; format: functional; summary of the method: as §1
[18] = system: Schizosaccharomyces pombe; experiment: Inhibitive ratio of growth metabolism of Schizosaccharomyces pombe ACCC 20047 at 80 mg/L at 32 degC by TAM air microcalorimetry (reference value: 0%); format: functional; summary of the method: as §2
[19] = system: Schizosaccharomyces pombe; experiment: Inhibition of growth metabolism of Schizosaccharomyces pombe ACCC 20047 assessed as growth rate constant at 20 mg/L at 32 degC by TAM air microcalorimetry; format: functional; summary of the method: as §2
[20] = system: Schizosaccharomyces pombe; experiment: Inhibition of growth metabolism of Schizosaccharomyces pombe ACCC 20047 at 32 degC by TAM air microcalorimetry; format: functional, organism-based; summary of the method: as §2
[21] = system: K562; experiment: Inhibition of growth metabolism of human K562 cells assessed as growth rate constant at 6 mg/L at 37 degC by TAM air microcalorimetry; format: functional; summary of the method: as §1
[22] = system: Schizosaccharomyces pombe; experiment: Inhibitive ratio of growth metabolism of Schizosaccharomyces pombe ACCC 20047 at 20 mg/L at 32 degC by TAM air microcalorimetry (reference value: 0%); format: functional; summary of the method: as §2
[23] = system: K562; experiment: Inhibition of growth metabolism of human K562 cells assessed as growth rate constant at 4 mg/L at 37 degC by TAM air microcalorimetry; format: functional; summary of the method: as §1
[24] = system: Schizosaccharomyces pombe; experiment: Inhibitive ratio of growth metabolism of Schizosaccharomyces pombe ACCC 20047 at 400 mg/L at 32 degC by TAM air microcalorimetry (reference value: 0%); format: functional; summary of the method: as §2
[25] = system: Schizosaccharomyces pombe; experiment: Inhibition of growth metabolism of Schizosaccharomyces pombe ACCC 20047 assessed as growth rate constant at 240 mg/L at 32 degC by TAM air microcalorimetry; format: functional; summary of the method: as §2
[26] = system: Schizosaccharomyces pombe; experiment: Inhibition of growth metabolism of Schizosaccharomyces pombe ACCC 20047 assessed as growth rate constant at 160 mg/L at 32 degC by TAM air microcalorimetry; format: functional; summary of the method: as §2
[27] = system: K562; experiment: Inhibitive ratio of growth metabolism of human K562 cells at 7 mg/L at 37 degC by TAM air microcalorimetry (reference value: 0%); format: functional; summary of the method: as §1
[28] = system: K562; experiment: Inhibitive ratio of growth metabolism of human K562 cells at 11 mg/L at 37 degC by TAM air microcalorimetry (reference value: 0%); format: functional; summary of the method: as §1
[29] = system: K562; experiment: Inhibitive ratio of growth metabolism of human K562 cells at 2 mg/L at 37 degC by TAM air microcalorimetry (reference value: 0%); format: functional; summary of the method: as §1
[30] = system: K562; experiment: Inhibition of growth metabolism of human K562 cells assessed as growth rate constant at 12 mg/L at 37 degC by TAM air microcalorimetry; format: functional; summary of the method: as §1
[31] = system: K562; experiment: Inhibitive ratio of growth metabolism of human K562 cells at 12 mg/L at 37 degC by TAM air microcalorimetry (reference value: 0%); format: functional; summary of the method: as §1
[32] = system: K562; experiment: Inhibition of growth metabolism of human K562 cells assessed as growth rate constant at 2 mg/L at 37 degC by TAM air microcalorimetry; format: functional; summary of the method: as §1
[33] = system: K562; experiment: Inhibition of growth metabolism of human K562 cells assessed as growth rate constant at 14 mg/L at 37 degC by TAM air microcalorimetry; format: functional; summary of the method: as §1
[34] = system: K562; experiment: Inhibitive ratio of growth metabolism of human K562 cells at 14 mg/L at 37 degC by TAM air microcalorimetry (reference value: 0%); format: functional; summary of the method: as §1

IC50 [15] [µg/mL]	Structure (SMILES)	Activity [2] [min⁻¹]	inhibition at 4 µg/mL [3] [%]	Activity [4] [min⁻¹]	Activity [5] [min⁻¹]	inhibition at 240 µg/mL [6] [%]	inhibition at 320 µg/mL [7] [%]	inhibition at 160 µg/mL [8] [%]	inhibition at 8 µg/mL [9] [%]	inhibition at 6 µg/mL [10] [%]	inhibition at 40 µg/mL [12] [%]	Activity [13] [min⁻¹]	Activity [16] [×10⁻⁴ /min]	inhibition at 80 µg/mL [18] [%]	Activity [19] [min⁻¹]	IC50 [20] [µg/mL]	Activity [21] [×10⁻⁴ /min]	inhibition at 20 µg/mL [22] [%]	Activity [23] [×10⁻⁴ /min]	inhibition at 400 µg/mL [24] [%]	further results
8.57 (≈ 22.2 µM)	COc1ccc(C(=O)C(C)C(C)C(=O)c2ccc(OC)c(OC)c2)cc1OC (stereo unspecified)	0.00462	-13.9	0.00075	0.00163	23.2	63.3	5.18	42	-0.78	-4.05	0.0046	2.2866	-3.6	0.00479	290 (≈ 750 µM)	3.9703	-7.88	4.4893	83	inhibition at 9 µg/mL [1]: 55.8%; Activity [11]: 1.681 ×10⁻⁴ /min; Activity [14]: 1.7435 ×10⁻⁴ /min; Activity [17]: 3.6261 ×10⁻⁴ /min; Activity [25]: 0.00341 min⁻¹; Activity [26]: 0.00421 min⁻¹; inhibition at 7 µg/mL [27]: 7.96%; inhibition at 11 µg/mL [28]: 57.3%
11.2 (≈ 30.5 µM)	COc1ccc(-c2oc(-c3ccc(OC)c(OC)c3)c(C)c2C)cc1OC	0.00429	-13.2	0.00113	0.00273	18	35.3	-1.9	19.8	18.9	-1.66	0.00431	3.0855	-2.13	0.00427	350 (≈ 950 µM)	3.1202	-1.18	4.3527	73.2	inhibition at 2 µg/mL [29]: -1.79%; Activity [30]: 1.65 ×10⁻⁴ /min; inhibition at 12 µg/mL [31]: 57.1%; Activity [32]: 3.9155 ×10⁻⁴ /min; Activity [25]: 0.00346 min⁻¹; Activity [26]: 0.0043 min⁻¹; Activity [33]: 7.6784 ×10⁻⁵ /min; inhibition at 14 µg/mL [34]: 80%
